The sample as a whole holds a higher share of hits than the screen did.
H69AR growth 86K – growth inhibitors of human H69AR lung tumor cells. viability, % at 10 µM. actives 6% (n = 85,000). H69AR lung tumor viability, ATP luminescence, 72 h; hits give low values. AID 598;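 active = viability at or below 40%; inactive = viability above 40%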;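 also: multidrug resistant small cell line overexpressing MRP-1 efflux transporter; 100% = mean luminescence of untreated control wells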
HUVEC prolif 384 – human endothelial cell proliferation inhibition; HUVEC proliferation, CellTiter-Glo luminescence, 72 h; hits give low values; viability, % at 10 µM (by protocol); actives 1.1% (n = 86,000);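 active = viability at or below 30%; inactive = viability above 30%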;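 also: 100% = median luminescence of DMSO-only cell control wells on each plate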
Fibroblast inh – blocks proliferation of human lung fibroblasts | actives 1.1% (n = 85,000) | AID 719 | viability, % at 10 µM | LL 47 human lung fibroblast viability, ATP luminescence; hits give low values;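 active = viability at or below 50% in the single dose screen; inactive = viability above 50%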;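 also: compound exposure lasted 72 h before the ATP readout; 100% = median luminescence of untreated cell-only wells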
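Signal: luminescent ATP detection, CellTiter-Glo; assay system: LL 47 human lung fibroblasts; input: 1,150 cells/well; incubation: overnight cell rest, 72 h compound treatment at 37 °C; measure: % viability versus median cells-only luminescence; medium: IMEM growth medium with 15% fetal bovine serum; dosing: compound addition at 0.1% DMSO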
PTEN del growth – suppresses growth of cells with PTEN deletion; HCT116 PTEN-null viability, CellTiter-Glo, 60 h; hits give low values; viability, % at 10 µM; actives 1.2% (n = 140,000); AID 827;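 active = viability at or below a set limit, 4 SD under the median of all tested compounds, cut at about 3.7% in these data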;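 also: PTEN knockout HCT116 line with beta catenin targeted HCT116 as companion control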
HCT116 bCat-KO – beta-catenin-lacking colon tumor cell growth suppression; viability, % at 10 µM; actives 1.5% (n = 140,000); HCT116 beta-catenin knockout viability, CellTiter-Glo, 60 h; hits give low values;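 active = viability at or under a set limit, the compound median less 4 SD, cut at about 6% in these data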;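 also: 0% = Hyamine 1622 control at 20 µM and 100% = untreated cell control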
Active calls of the source: *; . = not tested or not shown.

SMILES | H69AR growth 86K | HUVEC prolif 384 | Fibroblast inh | PTEN del growth | HCT116 bCat-KO
O=C(NCc1cccnc1)/C(=C\c1ccc(-c2cccc(Cl)c2)o1)S(=O)(=O)c1ccccc1 | . | . | . | 1.7* | 1.7*
COc1cccc(Cn2c(-c3nonc3N)nc3ccccc32)c1 | 24* | 65 | 51 | 28 | 27
Cc1ccc(S(=O)(=O)C2C(=O)N(C)C3(C)CC2c2ccccc2O3)cc1 (stereo not drawn) | . | . | . | 85 | 88
CCN(CC)S(=O)(=O)c1cccc(-c2nnc(SCc3nc4ccccc4s3)o2)c1 | 35* | 87 | 81 | 53 | 42
COc1ccc(C(=O)C(CCC(CNC(C)(C)C)C(=O)c2ccc(OC)cc2)CNC(C)(C)C)cc1 (stereo not drawn) | . | . | . | 1.2* | 1.0*
Cc1ccccc1CS(=O)(=O)c1nnc([C@H](CC(C)C)NC(=O)OC(C)(C)C)o1 | 76 | 73 | 3.9* | 88 | 94
COc1ccc(C(=O)/C=C/c2cccs2)c(OC(=O)N2CCOCC2)c1 | . | . | . | 32 | 45
COCCCn1c(SCC(=O)Nc2ccc(NC(=O)c3ccco3)c(OC)c2)nc2ccccc2c1=O | 32* | 97 | 93 | 104 | 92
Cc1ccc(C(=O)N/C(N)=N/c2nc3ccccc3o2)cc1 | 47 | 94 | 103 | 39 | 44
COC(=O)CSC1=C(C#N)C(c2ccsc2)CC(=O)N1 (stereo not drawn) | 38* | 69 | 93 | 48 | 54
Cc1ccc(NC(=O)c2ccc3ccccc3n2)nc1 | 62 | 92 | 89 | 80 | 84
COC(=O)/C(=C1/Oc2cc(C)oc(=O)c2S1)C(F)(F)F | . | . | . | 3.2* | 3.6*
Cc1ccc(S(=O)(=O)N2CCC(C(=O)OCc3ccc([N+](=O)[O-])cc3)CC2)cc1 | . | . | . | 80 | 91
Cc1ccccc1N1CCN(C(=O)CN2C(=O)c3ccccc3C2=O)CC1 | 97 | 98 | 97 | 97 | 103
O=C1NC(c2cccs2)Nc2ccccc21 (stereo not drawn) | 61 | 100 | 100 | 66 | 84
Nc1c(Cl)ncnc1N/N=C/c1ccnc2ccccc12 | . | . | . | 97 | 96
COc1ccc(O)c(-c2cc(-c3cccc(Br)c3)n[nH]2)c1 | 36* | 43 | 96 | 37 | 14
CC1(C)Cc2nc3sc4c(N(CCO)CCO)ncnc4c3cc2CO1 | . | . | . | 91 | 98
CCCn1c(C)cc(=O)c2cc(NC(=O)c3cnccn3)ccc21 | 7.2* | 96 | 98 | 48 | 7
CCCS(=O)(=O)c1nnnn1-c1cccc(OC)c1 | 1.1* | 32 | 12* | 1.3* | 1.4*
CCN1C(=O)/C(=C/c2ccc(C)s2)NC1=S | 4.1* | 97 | 102 | 99 | 83
O=C(O)c1sc2cc(C(F)(F)F)cnc2c1-c1ccccc1 | . | . | . | 107 | 101
COc1ccc(/C=N/NC(=O)Cc2cc(OC)c(OC)cc2[N+](=O)[O-])cc1 | . | . | . | 87 | 91
CCCCCCCCNC(=O)c1cccnc1SCC(=O)Nc1ccccc1OC | . | . | . | 95 | 92
CC(=O)Nc1c(C(=O)C2CC2)oc2ccccc12 | 86 | 97 | 91 | 91 | 102
SMILES | H69AR growth 86K | HUVEC prolif 384 | Fibroblast inh | PTEN del growth | HCT116 bCat-KO
COc1ccccc1C1NC(=O)NC(C)=C1C(=O)OC1CCCCC1 (stereo not drawn) | 87 | 99 | 108 | 112 | 97
CN(C)S(=O)(=O)c1cccc(N=C2NN=C(c3ccccc3)CS2)c1 | . | . | . | 3.8* | 5.2*
CC(=O)N(C(C)=O)c1c(C#N)c(C)n(-c2ccccc2)c1C(=O)c1ccccc1 | 55 | 96 | 93 | 105 | 106
COc1ccc(C(=O)NCC(=O)NCC(=O)OCC(=O)C(C)(C)C)cc1 | . | . | . | 99 | 95
CCN1CCN(c2ncc3c(n2)CC(c2cc(OC)c(OC)c(OC)c2)CC3=O)CC1 (stereo not drawn) | 17* | 51 | 51 | 18 | 15
Cc1nc(-c2ccc(O)c(O)c2)cs1 | 45 | 69 | 74 | 10 | 10
CC(C)(C)c1ccc(/C=C/C(=O)c2ccc(NC3=NCCCS3)cc2)cc1 | . | . | . | 0.9* | 1.1*
CCN(CC)S(=O)(=O)c1ccc(C)c(NC(=S)NNC(=O)C2CC2)c1 | . | . | . | 102 | 89
Cc1cc(NC(=O)CN2CC3CC(C2)c2cccc(=O)n2C3)nc2c1c(=O)oc1ccccc12 (stereo not drawn) | 91 | 89 | 99 | . | .
COc1cccc([C@@H]2Oc3ccc(OC)cc3C(=O)[C@H]2OC(=O)N[C@H](C)C2CCCCC2)c1 | . | . | . | 50 | 51
CCN(CC)S(=O)(=O)c1ccc(OC)c(NC(=O)CSc2ccccc2)c1 | . | . | . | 89 | 101
CC(C)(C)C1CCc2c(sc(NC(=O)c3cccs3)c2C(N)=O)C1 (stereo not drawn) | 34* | 88 | 23* | 62 | 68
O=c1c(Cl)c(N2CCN(S(=O)(=O)c3ccc(F)cc3)CC2)cnn1-c1cccc(Cl)c1 | . | . | . | 81 | 92
